Experimental findings from ChEMBL document CHEMBL4033604, “Cytotoxicity and Mechanism of Action of the Marine-Derived Fungal Metabolite Trichodermamide B and Synthetic Analogues” (J Nat Prod, 2017) are described below.

The subject of experiment [1] is HeLa. Nature of the experiment: Induction of apoptosis in human HeLa cells assessed as upregulation of cleaved PARP protein levels at IC85 after 24 hrs by Western blot analysis. The experiment is classed as functional, cell-based. In outline:
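HeLa treated with IC85 concentration or 0.1% DMSO over a 4, 8, 16, 24 h time course; whole-cell lysates (protease inhibitors, 50 mM NaF, 200 μM Na3VO4, 1 mM PMSF), equal protein on 12% Bis-Tris SDS-PAGE, PVDF blot probed for cleaved PARP with GAPDH loading control (1:1000); two independent experiments.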
(In general: Immunoblotting shows a protein as a band on a membrane.)

For experiment [2], the system named is HeLa. As to the kind of experiment: Cytotoxicity against human HeLa cells after 48 hrs by SRB assay. The experiment is classed as functional, cell-based. In outline: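 HeLa cells treated over a concentration range for 48 h; survival by sulforhodamine B staining relative to vehicle control; four-parameter nonlinear regression; IC50 and IC85 as concentrations giving 50% or 85% inhibition of cell density; time-zero cell density marks cytotoxicity threshold; mean ± SEM, n = 4 independent experiments in triplicate.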
In general terms: In SRB staining, fixed cells bind dye roughly in proportion to their protein.

In experiment [3] the test system is HeLa. Nature of the experiment: Induction of double stranded DNA breaks in human HeLa cells assessed as gamma-H2Ax phosphorylation at Ser139 residue at IC50 after 24 hrs by Hoechst 33342 staining-based indirect immunofluorescence microscopic method. In kind it is cell-based. The essentials:
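HeLa exposed 24 h to IC50 concentration or 0.6% DMSO; fixed in ice-cold MeOH 5 min, blocked 10% bovine calf serum 20 min, anti-γH2A.X (Ser139) 2 h then Alexa Fluor 594 secondary 1 h at room temperature; nuclei counterstained Hoechst 33342; foci scored by fluorescence microscopy; n = 2 experiments in duplicate.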

For experiment [4], the system named is HeLa. As to the kind of experiment: Cytotoxicity against human HeLa cells assessed as inhibition of colony formation pretreated for 4 hrs followed by compound washout measured after 10 days by crystal violet staining based assay. The experiment is classed as functional, cell-based. In outline:
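HeLa plated at 150 cells per dish, exposed 4 h to DMSO or IC85 concentration, washed with PBS, regrown in fresh medium 10 days; fixed, stained with 0.5% crystal violet in 10% methanol, colonies counted; n = 3−5 experiments in duplicate; one-way ANOVA.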

Experiment [5] has as its system HeLa. Nature of the experiment: Cell cycle arrest in human HeLa cells at IC85 after 4 to 24 hrs by Krishan's reagent staining-based flow cytometric method. The experiment is classed as functional. (In flow cytometry, cells or beads pass a laser one at a time.)
For another experiment, the system named is LNCaP. Nature of the experiment: Cytotoxicity against human LNCAP cells after 24 to 72 hrs by MTT assay. The experiment is classed as functional, cell-based.
The next experiment relates to CWR22R. Nature of the experiment: Cytotoxicity against human 22Rv1 cells after 24 to 72 hrs by MTT assay. The experiment is classed as functional, cell-based.
Experiment [6] can be described thus: Cytotoxicity against mouse lymphoma cells by MTT assay. The experiment is classed as functional, cell-based. The settings on record: Lymphoma cell.
The test system of a further experiment is PC-3. Nature of the experiment: Cytotoxicity against human PC3 cells after 24 to 72 hrs by MTT assay. In kind it is functional, cell-based.
The subject of another experiment is A549. Nature of the experiment: Cytotoxicity against human A549 cells. In kind it is functional, cell-based.
The next experiment has as its system HL-60. Nature of the experiment: Cytotoxicity against human HL60 cells. The experiment is classed as functional, cell-based.
In a further experiment the test system is P388. As to the kind of experiment: Cytotoxicity against mouse P388 cells. The experiment is classed as functional, cell-based.
In experiment [7] the test system is HeLa. Nature of the experiment: Cell cycle arrest in human HeLa cells assessed as accumulation at G2/M phase at IC85 after 24 hrs by Krishan's reagent staining-based flow cytometric method. The experiment is classed as functional.

The structures appear in SMILES notation. Activity calls are given as the source filed them.

Usually IC50 stands for the concentration needed to halve the response being measured. Read a high IC50 as lower potency. `COc1ccc2cc(NC(=O)C3=NO[C@H]4CC(=O)C=C[C@@]4(O)C3)c(=O)oc2c1OC` (relative stereo): the result with HeLa [1], with HeLa [3] and with HeLa [5] was inactive. In the experiment on HeLa [2], this molecule came in with an IC50 of 5.7 µM. This molecule also had an IC85 in the experiment on HeLa [2] of 12 µM. Also, the inhibition entry in the experiment on HeLa [4] was “inactive”.
In the experiment on HeLa [2], `CNc1cc2ccc(OC)c(OC)c2oc1=O` registered an IC50 greater than 10 µM and an IC85 greater than 10 µM.
As for `COc1ccc([C@H]2SS[C@@]34C[C@]5(O)[C@H](Cl)C=C[C@@H](O)[C@@H]5ON3C(=O)[C@@H]2N(C)C4=O)c(O)c1OC`, the half-inhibitory concentration (IC50) was 0.51 to 5.11 µM in the experiment with LNCaP, 0.51 to 5.11 µM in the experiment on CWR22R, 2 µM in experiment [6] and 0.51 to 5.11 µM in the experiment on PC-3.
In the experiment with HeLa [2], `COc1ccc2cc(NC(=O)C3=NO[C@H]4CC(=O)[C@@H]5O[C@@H]5[C@@]4(O)C3)c(=O)oc2c1OC` gave a concentration for half-maximal inhibition (IC50) greater than 10 µM and an IC85 greater than 10 µM.
In the experiment with HeLa [2], `COc1ccc2cc(N(C)C(=O)C3=NO[C@H]4C=C[C@@H]5O[C@@H]5[C@@]4(O)C3)c(=O)oc2c1OC` gave a concentration for half-maximal inhibition (IC50) greater than 10 µM and an IC85 greater than 10 µM.
Consider `CCOC(=O)C1=NO[C@H]2CC(=O)[C@@H]3O[C@@H]3[C@@]2(O)C1` (relative stereo), for which the result in the experiment on HeLa [1], in the experiment on HeLa [3] and in the experiment with HeLa [5] was inactive. Also, half-maximal inhibition in the experiment with HeLa [2] (IC50) required 1.4 µM. This molecule also displayed an IC85 with HeLa [2] of 3.4 µM. Moreover, the inhibition result in the experiment on HeLa [4] is “inactive”.
Regarding `COc1ccc2cc(NC(=O)[C@@]34C[C@]5(O)[C@@H](C=C[C@@H](O)[C@@H]5ON3)S4)c(=O)oc2c1OC`, the IC50 in the experiment on A549 is greater than 100 µM; in the experiment with HL-60, 84 µM; in the experiment with P388, greater than 100 µM.
Take `COc1ccc2cc(NC(=O)C3=NO[C@H]4[C@H](O)C=C[C@@H](O)[C@@]4(O)C3)c(=O)oc2c1OC` [TRICHODERMAMIDE A]: the concentration for half-maximal inhibition (IC50) in the experiment on HeLa [2] is greater than 10 µM; in the experiment with A549, greater than 100 µM; in the experiment with HL-60, 89 µM; in the experiment with P388 it was greater than 100 µM. This molecule yielded an IC85 in the experiment with HeLa [2] greater than 10 µM.
In the experiment with HeLa [2], `CCOC(=O)C1=NO[C@H]2C=CC=C[C@@]2(O)C1` had an IC50 greater than 10 µM and an IC85 greater than 10 µM.
As to `COc1ccc2cc(NC(=O)C3=NO[C@H]4[C@H](O)C=C[C@@H](Cl)[C@@]4(O)C3)c(=O)oc2c1OC` [TRICHODERMAMIDE B], in the experiment with HeLa [2], the half-maximal inhibitory concentration (IC50) was 3.1 µM and the IC85 is 18 µM. Moreover, in the experiment with HeLa [3], the outcome was Active. Also, the inhibition entry with HeLa [4] is “Active”.
In the experiment on HeLa [2], `COc1ccc2cc(N)c(=O)oc2c1OC` had an IC50 greater than 10 µM and an IC85 greater than 10 µM.
As to `CCOC(=O)C1=NO[C@H]2C=C[C@@H]3O[C@@H]3[C@@]2(O)C1`, in the experiment with HeLa [2], the IC50 was greater than 10 µM and the IC85 is greater than 10 µM.
Consider `COc1ccc2cc(NC(=O)C3=NO[C@H]4C=C[C@@H]5O[C@@H]5[C@@]4(O)C3)c(=O)oc2c1OC`, for which, in the experiment with HeLa [2], the IC50 is greater than 10 µM and the IC85 was greater than 10 µM.
Turning to `CCOC(=O)C1=NO[C@H]2[C@@H]3O[C@@H]3C=C[C@@]2(O)C1`, the result with HeLa [1], in the experiment on HeLa [3] and in the experiment on HeLa [5] was inactive. In the experiment with HeLa [2], this molecule came in with a half-maximal inhibitory concentration (IC50) of 21 µM. The molecule also had an IC85 in the experiment with HeLa [2] of 51 µM. Moreover, the inhibition result in the experiment on HeLa [4] was “inactive”.
On to `COc1ccc2cc(N(C)C(=O)C3=NO[C@H]4C=CC=C[C@@]4(O)C3)c(=O)oc2c1OC`, for which, in the experiment with HeLa [2], the concentration for half-maximal inhibition (IC50) was greater than 10 µM and the IC85 is greater than 10 µM.
As to `COc1ccc2cc(N(C)C(=O)C3=NO[C@H]4[C@@H]5O[C@@H]5C=C[C@@]4(O)C3)c(=O)oc2c1OC`, in the experiment with HeLa [2], the half-maximal inhibitory concentration (IC50) is greater than 10 µM and the IC85 was greater than 10 µM.
Turning to `COc1ccc2cc(N(C)C(=O)C3=NO[C@H]4[C@H](O)C=C[C@@H](O)[C@@]4(O)C3)c(=O)oc2c1OC` [TRICHODERMAMIDE C], in the experiment with HeLa [2], the IC50 was greater than 10 µM and the IC85 is greater than 10 µM.
Regarding `CCOC(=O)C1=NO[C@H]2CC(=O)C=C[C@@]2(O)C1`, in the experiment on HeLa [2], the IC50 amounted to 12 µM and the IC85 was found to be 32 µM. The outcome in the experiment with HeLa [3] was inactive. Besides, in the experiment with HeLa [7], the outcome was Active. The inhibition result with HeLa [4] is “Active”.
As to `COc1ccc2cc(NC(=O)C3=NO[C@H]4C=CC=C[C@@]4(O)C3)c(=O)oc2c1OC`, in the experiment with HeLa [2], the 50% inhibitory concentration (IC50) is greater than 10 µM and the IC85 was greater than 10 µM.
